Assay results reported in ChEMBL document CHEMBL5247578, “Effective synthesis of benzimidazoles-imidazo[1,2-a]pyrazine conjugates: A comparative study of mono-and bis-benzimidazoles for antitumor activity” (Eur J Med Chem, 2019).

How the values were obtained:
Albumin = Albumin (Bos taurus, UniProt P02769); test: Binding affinity to bovine serum albumin assessed as binding constant by Stern-Volmer equation based fluorescence spectroscopic method; details: cattle
A498 [1] = test: Antiproliferative activity against human A498 cells assessed as cell growth at 0.00000001 M incubated for 48 hrs by SRB assay relative to control; format: functional; details: dose 10 nM, read-out: Activity
Outline: (§1)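 NCI-60 five-dose screen over 10^-4–10^-8 M (10-fold dilutions). Cells grown in RPMI 1640 with 5% FBS and 2 mM L-glutamine, seeded at 5,000–40,000 cells/well and preincubated 24 h. Drug from DMSO stock, 48 h at 37 °C, 5% CO2. Adherent cells TCA-fixed and stained with 0.4% SRB; A515 read. Percent growth = (Ti−Tz)/(C−Tz)×100, or (Ti−Tz)/Tz×100 when Ti<Tz.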

HCT-116 = test: Antiproliferative activity against human HCT-116 cells assessed as cell growth at 0.00000001 M incubated for 48 hrs by SRB assay relative to control; format: functional; details: dose 10 nM, read-out: Activity
Outline: (§2)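 NCI-60 five-dose screen (10^-4 to 10^-8 M). Cells grown in RPMI 1640 with 5% FBS and 2 mM L-glutamine, plated at 5,000-40,000 cells/well and preincubated 24 h. Drug given from DMSO stock, then 48 h at 37 °C, 5% CO2. For adherent lines, cells fixed with cold TCA, SRB-stained and read at 515 nm. Percent growth taken against time-zero and untreated control.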

SNB-19 [2] = test: Antiproliferative activity against human SNB-19 cells assessed as cell growth at 0.00000001 M incubated for 48 hrs by SRB assay relative to control; format: functional; details: dose 10 nM, read-out: Activity
Malme-3M = test: Antiproliferative activity against human Malme-3M cells assessed as cell growth at 0.00000001 M incubated for 48 hrs by SRB assay relative to control; format: functional; details: dose 10 nM, read-out: Activity
UACC-62 = test: Antiproliferative activity against human UACC-62 cells assessed as cell growth inhibition by measuring lethal concentration incubated for 48 hrs by sulforhodamine B assay; format: functional; details: read-out: LC50 (the source's name)
Outline: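 NCI-60 five-dose screen (10^-4 to 10^-8 M, 10-fold dilutions; DMSO stocks). Cells in RPMI 1640 with 5% FBS and 2 mM L-glutamine, preincubated 24 h, then exposed 48 h at 37 °C, 5% CO2. Fixed with cold TCA, stained with 0.4% SRB, absorbance read at 515 nm. Time-zero plates used as reference. LC50 taken from [(Ti-Tz)/Tz]×100 […].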

UO-31 [3] = test: Growth inhibition against human UO-31 cells assessed as total growth inhibitory concentration incubated for 48 hrs by sulforhodamine B assay; format: functional
IGROV-1 = test: Growth inhibition against human IGROV-1 cells assessed as total growth inhibitory concentration incubated for 48 hrs by sulforhodamine B assay; format: functional
MCF7 [4] = test: Growth inhibition against human MCF7 cells incubated for 48 hrs by sulforhodamine B assay; format: functional
A498 [5] = test: Growth inhibition against human A498 cells incubated for 48 hrs by sulforhodamine B assay; format: functional
OVCAR-8 = test: Growth inhibition against human OVCAR-8 cells incubated for 48 hrs by sulforhodamine B assay; format: functional
SK-MEL-2 = test: Growth inhibition against human SK-MEL-2 cells incubated for 48 hrs by sulforhodamine B assay; format: functional
M14 [6] = test: Growth inhibition against human M14 cells incubated for 48 hrs by sulforhodamine B assay; format: functional
MDA-MB-231 = test: Antiproliferative activity against human MDA-MB-231 cells assessed as cell growth at 0.00000001 M incubated for 48 hrs by SRB assay relative to control; format: functional; details: dose 10 nM, read-out: Activity
NCI-H460 = test: Antiproliferative activity against human NCI-H460 cells assessed as cell growth at 0.0000001 M incubated for 48 hrs by SRB assay relative to control; format: functional; details: dose 100 nM, read-out: Activity
SF-295 = test: Antiproliferative activity against human SF-295 cells assessed as cell growth at 0.0000001 M incubated for 48 hrs by SRB assay relative to control; format: functional; details: dose 100 nM, read-out: Activity
U-251 = test: Antiproliferative activity against human U-251 cells assessed as cell growth at 0.0000001 M incubated for 48 hrs by SRB assay relative to control; format: functional; details: dose 100 nM, read-out: Activity
NCI/ADR-RES = test: Antiproliferative activity against human NCI/ADR-RES cells assessed as cell growth at 0.0000001 M incubated for 48 hrs by SRB assay relative to control; format: functional; details: dose 100 nM, read-out: Activity
HL-60 = test: Antiproliferative activity against human HL-60 cells assessed as cell growth at 0.000001 M incubated for 48 hrs by SRB assay relative to control; format: functional; details: read-out: Activity; outline: as §2
LOX IMVI = test: Antiproliferative activity against human LOX IMVI cells assessed as cell growth at 0.000001 M incubated for 48 hrs by SRB assay relative to control; format: functional; details: read-out: Activity
M14 [7] = test: Antiproliferative activity against human M14 cells assessed as cell growth at 0.000001 M incubated for 48 hrs by SRB assay relative to control; format: functional; details: read-out: Activity
OVCAR-5 = test: Antiproliferative activity against human OVCAR-5 cells assessed as cell growth at 0.000001 M incubated for 48 hrs by SRB assay relative to control; format: functional; details: read-out: Activity
CCRF-CEM = test: Antiproliferative activity against human CCRF-CEM cells assessed as cell growth at 0.00001 M incubated for 48 hrs by SRB assay relative to control; format: functional; details: read-out: Activity; outline: as §1
COLO 205 = test: Antiproliferative activity against human COLO 205 cells assessed as cell growth at 0.00001 M incubated for 48 hrs by SRB assay relative to control; format: functional; details: read-out: Activity; outline: as §1
HT-29 = test: Antiproliferative activity against human HT-29 cells assessed as cell growth at 0.00001 M incubated for 48 hrs by SRB assay relative to control; format: functional; details: read-out: Activity; outline: as §2
SK-MEL-28 = test: Antiproliferative activity against human SK-MEL-28 cells assessed as cell growth at 0.00001 M incubated for 48 hrs by SRB assay relative to control; format: functional; details: read-out: Activity
TK-10 [8] = test: Antiproliferative activity against human TK-10 cells assessed as cell growth at 0.00001 M incubated for 48 hrs by SRB assay relative to control; format: functional; details: read-out: Activity
UO-31 [9] = test: Antiproliferative activity against human UO-31 cells assessed as cell growth at 0.00001 M incubated for 48 hrs by SRB assay relative to control; format: functional; details: read-out: Activity
MCF7 [10] = test: Antiproliferative activity against human MCF7 cells assessed as cell growth at 0.00001 M incubated for 48 hrs by SRB assay relative to control; format: functional; details: read-out: Activity
EKVX = test: Antiproliferative activity against human EKVX cells assessed as cell growth at 0.0001 M incubated for 48 hrs by SRB assay relative to control; format: functional; details: read-out: Activity; outline: as §2
SNB-19 [11] = test: Antiproliferative activity against human SNB-19 cells assessed as cell growth at 0.0001 M incubated for 48 hrs by SRB assay relative to control; format: functional; details: read-out: Activity
SNB-75 = test: Antiproliferative activity against human SNB-75 cells assessed as cell growth at 0.0001 M incubated for 48 hrs by SRB assay relative to control; format: functional; details: read-out: Activity
TK-10 [12] = test: Antiproliferative activity against human TK-10 cells assessed as cell growth at 0.0001 M incubated for 48 hrs by SRB assay relative to control; format: functional; details: read-out: Activity

Albumin, sequence (P02769 whole entry): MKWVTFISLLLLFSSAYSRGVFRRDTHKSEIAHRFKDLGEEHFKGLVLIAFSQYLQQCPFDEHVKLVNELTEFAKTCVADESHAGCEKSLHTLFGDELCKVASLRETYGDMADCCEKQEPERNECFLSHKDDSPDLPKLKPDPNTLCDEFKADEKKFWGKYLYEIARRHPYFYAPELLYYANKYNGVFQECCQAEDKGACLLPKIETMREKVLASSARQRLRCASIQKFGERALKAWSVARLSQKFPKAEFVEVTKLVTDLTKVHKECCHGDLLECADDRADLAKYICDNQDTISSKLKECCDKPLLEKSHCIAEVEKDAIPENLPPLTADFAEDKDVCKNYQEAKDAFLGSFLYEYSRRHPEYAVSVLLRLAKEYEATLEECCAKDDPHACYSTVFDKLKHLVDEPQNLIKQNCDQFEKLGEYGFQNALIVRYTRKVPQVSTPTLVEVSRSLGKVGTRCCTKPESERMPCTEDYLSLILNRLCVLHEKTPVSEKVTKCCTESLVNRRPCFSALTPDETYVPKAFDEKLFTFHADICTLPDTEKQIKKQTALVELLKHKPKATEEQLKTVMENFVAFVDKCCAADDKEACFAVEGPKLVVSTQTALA

Row | SMILES | Kb (Albumin) | growth at 0.01 µM (A498 [1]) [%] | growth at 0.01 µM (HCT-116) [%] | growth at 0.01 µM (SNB-19 [2]) [%] | growth at 0.01 µM (Malme-3M) [%] | CC50 (UACC-62) [nM] | TGI (UO-31 [3]) [nM] | TGI (IGROV-1) [nM] | GI50 (MCF7 [4]) [nM] | GI50 (A498 [5]) [nM] | GI50 (OVCAR-8) [nM] | GI50 (SK-MEL-2) [nM] | GI50 (M14 [6]) [nM] | growth at 0.01 µM (MDA-MB-231) [%] | growth at 0.1 µM (NCI-H460) [%] | growth at 0.1 µM (SF-295) [%] | growth at 0.1 µM (U-251) [%] | growth at 0.1 µM (NCI/ADR-RES) [%] | growth at 1 µM (HL-60) [%] | growth at 1 µM (LOX IMVI) [%] | also measured
1 | COc1ccc(-c2cn3ccnc3c(-c3ccc4ncn(C5CCCCC5)c4c3)n2)cc1 | 4.68 10^5/M | 100 | 95 | 107 | 100 | > 100000 | > 100000 | > 100000 | 640 | 742 | 3160 | 944 | 612 | 99 | 107 | 91 | 104 | 94 | 52 | 44 | growth at 1 µM (M14 [7]): 38%; growth at 1 µM (OVCAR-5): 75%; growth at 10 µM (CCRF-CEM): 16%; growth at 10 µM (COLO 205): 1%; growth at 10 µM (HT-29): -5%; growth at 10 µM (SK-MEL-28): 33%; growth at 10 µM (TK-10 [8]): 13%; growth at 10 µM (UO-31 [9]): 14%; growth at 10 µM (MCF7 [10]): 16%; growth at 100 µM (EKVX): 26%; growth at 100 µM (SNB-19 [11]): 15%; growth at 100 µM (SNB-75): 11%; growth at 100 µM (TK-10 [12]): -3%
2 | c1ccc(Cn2cnc3ccc(-c4nc(-c5ccc6c(c5)ncn6C5CCCCC5)cn5ccnc45)cc32)cc1 | 1.08 10^5/M | 95 | 89 | 99 | 92 | > 100000 | 4550 | > 100000 | 2720 | 1860 | 2600 | 2020 | 1450 | 102 | 108 | 92 | 107 | 97 | 113 | 88 | growth at 1 µM (M14 [7]): 65%; growth at 1 µM (OVCAR-5): 89%; growth at 10 µM (CCRF-CEM): 8%; growth at 10 µM (COLO 205): -61%; growth at 10 µM (HT-29): -48%; growth at 10 µM (SK-MEL-28): -9%; growth at 10 µM (TK-10 [8]): 11%; growth at 10 µM (UO-31 [9]): -40%; growth at 10 µM (MCF7 [10]): 2%; growth at 100 µM (EKVX): 14%; growth at 100 µM (SNB-19 [11]): 32%; growth at 100 µM (SNB-75): -47%; growth at 100 µM (TK-10 [12]): 13%
